Test results as given in PubChem BioAssay.
Results filed as inconclusive are left out.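 How the source made its calls, unless noted: active means RAM network inhibition above 8.4% in each of two replicates, 3 SD over the compound average; inconclusive means above 8.4% inhibition in only one replicate; inactive means 8.4% inhibition or less in each replicate.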

Key:
[1] = OD615 S. cerevisiae growth inhibition, permissive medium, pilot counter-assay, permissive growth control for S. cerevisiae lifespan shortening project (AID 705;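 active means growth inhibition above 25% in both replicates, a cutoff set 3 SD above the mean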); details: OD615, 24 h, at 10 µM, stronger effect = higher value
Summary of the method: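 System: S. cerevisiae with engineered DeaD lifespan system. Medium: SC raffinose/galactose permissive medium. Doses: single compound dose of 10 µM, 0.25% DMSO final. Schedule: 24 h exposure, 30 °C. Measured by: OD615 turbidity read. Read-out: growth inhibition.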

[2] = Restrictive medium S. cerevisiae growth inhibition, OD615, pilot screen of yeast lifespan reduction project, restrictive growth control (AID 706;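 active means growth inhibition above a set limit, 3 SD over mean compound inhibition, in both replicates, cut at about 43% in these data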;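 further: modified DeaD lifespan yeast strain shifted to restrictive glucose medium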); details: OD615, 48 h, at 10 µM, stronger effect = higher value
Summary of the method: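 Assay system – genetically modified Saccharomyces cerevisiae, DeaD replicative lifespan assay strain · Medium – CSMM-D glucose medium · Doses – 10 µM compound, 0.25% DMSO · Times – 4 h pre-incubation, 48 h exposure at 30 °C · Signal – optical density at 615 nm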

[3] = viability gain of MRP-1-high H69AR cells under doxorubicin, pilot screen, MRP-1 activator project, CellTiter-Glo, duplicate (AID 807;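 active means viability increase at or above a cutoff of the median across tested compounds plus 3 SD, cut at about 8.5% in these data, passing the limit was not always enough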;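 further: compound pretreatment 18-22 h then 72 h combined with doxorubicin; 0% = doxorubicin alone and 100% = vehicle without doxorubicin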); details: H69AR viability with doxorubicin, CellTiter-Glo luminescence; at 10 µM; stronger effect = higher value
[4] = growth suppression of beta-catenin knockout HCT116, pilot screen, human colon tumor cells (AID 823;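 active means cell viability at or below a set limit in both duplicate runs, the limit being the all-compound median minus 4 SD, cut at about 23% in these data, passing the limit was not always enough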;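 further: 0% = wells killed by 20 µM Hyamine and 100% = untreated DMSO cell wells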); details: CellTiter-Glo, 60 h, at 10 µM, stronger effect = lower value
[5] = growth suppression of PTEN-deleted HCT116, pilot screen, cell-based, HCT116 clonal line, CellTiter-Glo (AID 824;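 active means viability at or below 27.92% in each of two runs, the all-compound median minus 4 SD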;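 further: 0% = 20 µM Hyamine control and 100% = vehicle cell control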); details: 60 h, at 10 µM, stronger effect = lower value
[6] = inhibitors of the yeast RAM network, pilot screen, dse1pr::URA3 reporter, 5-FOA selection (AID 869;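 active means inhibition over a set limit, the all-compound mean plus 3 SD, in both replicate runs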;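 further: 0% = DMSO wells with no growth and 100% = 10 µM 1-NA-PP1 with full growth; RAM network block rescues cells from 5-FOA so hits raise OD615 growth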); details: S. cerevisiae dse1pr::URA3 5-FOA growth, OD615, 2 d; at 10 µM; stronger effect = higher value; strain carries analog-sensitive mutant Cbk1 kinase
[7] = RAM signaling pathway blockade in yeast – S. cerevisiae, Pdr1DBD-CYC8 efflux-inhibited sensitized strain, primary screen (AID 1298);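 further: 0% = DMSO untreated cells without growth and 100% = 10 µM 1-NA-PP1 full growth; higher means more yeast growth rescued from 5-FOA killing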; details: S. cerevisiae cbk1-as DSE1-URA3 strain, 5-FOA growth OD615, 2 d; at 50 µM; stronger effect = higher value

CCOC(=O)c1sc(/N=C/N(C)C)c(C(=O)OCC)c1C
inactive: growth inhibition [1] -5.24% | growth inhibition [2] 0.92% | viability increase [3] -3.82% | viability [4] 95.3% | viability [5] 90.4% | inhibition [6] 1.98% | RAM network inhibition [7] 7.56%

CC1Cc2ccccc2N1C(=O)CCn1c(=O)sc2ccccc21 (stereo not drawn)
inactive: growth inhibition [1] -4.26% | growth inhibition [2] -16.9% | viability increase [3] -1.79% | viability [4] 93.3% | viability [5] 85.3% | inhibition [6] 1.17% | RAM network inhibition [7] 3.45%

COc1cccc(-n2c(Cc3cc(=O)[nH]c(=O)[nH]3)nnc2SC(C)C)c1
inactive: growth inhibition [1] -12.3% | growth inhibition [2] 8.2% | viability increase [3] -0.34% | viability [4] 103% | viability [5] 100% | inhibition [6] 1.71% | RAM network inhibition [7] 3.35%

CC(C)N(Cc1nc2ccccc2[nH]1)C(C)C
inactive: growth inhibition [1] 2.5% | growth inhibition [2] 4.54% | viability increase [3] -0.49% | viability [4] 94.1% | viability [5] 91.9% | inhibition [6] 1.25% | RAM network inhibition [7] 0.22%

C=CCn1c(=O)c(C(=O)Nc2ccccc2OC)c(O)c2ccccc21
inactive: growth inhibition [1] 1.44% | growth inhibition [2] -2.46% | viability increase [3] -2.69% | viability [4] 104% | viability [5] 90.1% | inhibition [6] 2.31% | RAM network inhibition [7] 1.39%

COC(=O)c1ccc(-c2nc(-c3ccc(Br)o3)no2)cc1
inactive: growth inhibition [1] -14% | growth inhibition [2] -20.4% | viability increase [3] 3.93% | viability [4] 103% | viability [5] 87.4% | inhibition [6] 2.63% | RAM network inhibition [7] 1.84%

CCOc1ccc(-c2nc(-c3ccccc3)no2)cc1OCC
inactive: growth inhibition [1] -16.6% | growth inhibition [2] -29.6% | viability increase [3] 2.12% | viability [4] 106% | viability [5] 91% | inhibition [6] 3.66% | RAM network inhibition [7] 5.86%

O=C(c1ccc(S(=O)(=O)N2CCCCC2)cc1)N1CCN=C1SCc1cccnc1
inactive: growth inhibition [1] -1.57% | growth inhibition [2] -2.72% | viability increase [3] 1.27% | viability [4] 89.4% | viability [5] 89.3% | inhibition [6] 1.77% | RAM network inhibition [7] 4.85%

OCc1cn(-c2ccccc2)nc1-c1ccc(-c2nn(-c3ccccc3)cc2CO)cc1
inactive: growth inhibition [1] 3.83% | growth inhibition [2] -4.29% | viability increase [3] -4.72% | viability [4] 102% | viability [5] 95.1% | inhibition [6] 1.8% | RAM network inhibition [7] 5.84%

CCn1c(C(=O)NC(C)c2ccc3c(c2)OCCO3)cc2sccc21 (stereo not drawn)
inactive: growth inhibition [1] -7.09% | growth inhibition [2] -9.22% | viability increase [3] -0.14% | viability [4] 96.1% | viability [5] 82% | inhibition [6] 1.62% | RAM network inhibition [7] 3.22%

CN(C)S(=O)(=O)c1ccc(C(=O)Nc2ccc(F)cc2F)cc1
inactive: growth inhibition [1] -14.5% | growth inhibition [2] 0.42% | viability increase [3] 1.08% | viability [4] 95.5% | viability [5] 94.4% | inhibition [6] 0.29% | RAM network inhibition [7] 2.9%

O=C(CCc1nc2ccccc2[nH]1)NC1CCCCC1
inactive: growth inhibition [1] -16.3% | growth inhibition [2] -17.4% | viability increase [3] -0.01% | viability [4] 102% | viability [5] 96.9% | inhibition [6] 1.21% | RAM network inhibition [7] 1.28%

COc1cccc(C2=N/C(=C\N(C)C)C(=O)O2)c1
inactive: growth inhibition [1] 1.7% | growth inhibition [2] 11.6% | viability increase [3] -0.29% | viability [4] 94.7% | viability [5] 102% | inhibition [6] -0.855% | RAM network inhibition [7] 2.96%

COC(=O)CN1C(=O)C(O)(CC(=O)c2cccc(Br)c2)c2ccccc21 (stereo not drawn)
inactive: growth inhibition [1] -6.81% | growth inhibition [2] -10.7% | viability increase [3] -4.39% | viability [4] 90.9% | viability [5] 86.9% | inhibition [6] 1.2% | RAM network inhibition [7] 2.42%

CCN1C(=O)c2ccccc2S(=O)c2ccc(C(=O)NCc3ccccn3)cc21 (stereo not drawn)
inactive: growth inhibition [1] -1.77% | growth inhibition [2] -3.51% | viability increase [3] -0.87% | viability [4] 105% | viability [5] 95.7% | inhibition [6] 1.95% | RAM network inhibition [7] -2.39%

COC(=O)Cn1c(CN2CCc3ccccc3C2)nc2c1c(=O)n(C)c(=O)n2C
inactive: growth inhibition [1] -4.78% | growth inhibition [2] 0.56% | viability increase [3] -1.18% | viability [4] 95.6% | viability [5] 96.2% | inhibition [6] 1.31% | RAM network inhibition [7] 8.74%

Cc1ccc(OCc2nc(-c3ccccn3)no2)c(Br)c1
inactive: growth inhibition [1] 1.26% | growth inhibition [2] 4.31% | viability increase [3] 1.13% | viability [4] 86.7% | viability [5] 84.9% | inhibition [6] -0.35% | RAM network inhibition [7] 1.62%

Cn1c(NC(=O)c2ccccc2F)cc(=O)n(C)c1=O
inactive: growth inhibition [1] -0.14% | growth inhibition [2] -2.47% | viability increase [3] 0.23% | viability [4] 101% | viability [5] 106% | inhibition [6] 0.595% | RAM network inhibition [7] -1.63%

CC(=O)Nn1cc2c(c1-c1ccccc1)c(=O)n(C)c(=O)n2C
inactive: growth inhibition [1] -10% | growth inhibition [2] -3.13% | viability increase [3] 1.16% | viability [4] 93% | viability [5] 87.2% | inhibition [6] 1.5% | RAM network inhibition [7] 3.01%

C=CCOc1ccc(/C=C/C(C)=N\O)cc1
inactive: growth inhibition [1] 3.48% | growth inhibition [2] 7.77% | viability increase [3] -3.27% | viability [4] 93.2% | viability [5] 96.3% | inhibition [6] 1.11% | RAM network inhibition [7] 9.15%

CCOC(=O)Nc1sc(NS(=O)(=O)c2ccccc2)nc1C
inactive: growth inhibition [1] -10.4% | growth inhibition [2] 3.58% | viability increase [3] -0.61% | viability [4] 105% | viability [5] 104% | inhibition [6] 0.295% | RAM network inhibition [7] 2.87%

O=C(CSc1nnc(C2COc3ccccc3O2)o1)N1CCCCC1 (stereo not drawn)
inactive: growth inhibition [1] -7.62% | growth inhibition [2] 2.56% | viability increase [3] -0.36% | viability [4] 98.7% | viability [5] 105% | inhibition [6] -0.035% | RAM network inhibition [7] 0.97%

CCCCSc1nc2c(cnn2-c2ccc(C)c(C)c2)c(=O)[nH]1
inactive: growth inhibition [1] -3.77% | growth inhibition [2] 8.57% | viability increase [3] -6.91% | viability [4] 59.1% | viability [5] 59.5% | inhibition [6] 1.05% | RAM network inhibition [7] 5.36%

O=C(Cc1c(C(=O)O)[nH]c2ccccc12)NC1CCN(Cc2ccccc2)CC1
inactive: growth inhibition [1] -9.14% | growth inhibition [2] -14.9% | viability increase [3] 0.24% | viability [4] 102% | viability [5] 99.8% | inhibition [6] 1.6% | RAM network inhibition [7] -1.14%
